PfG6PD inh: PfG6PD (Plasmodium falciparum) enzyme inhibition. PfGluPho enzyme, NADPH resazurin-diaphorase fluorescence. inhibition, % at 20 µM. 350,000 tested, 0.78% active. AID 504690;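 active = inhibition reaching at least a set limit at 20 µM in the primary screen, cut at about 59% in these data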;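 note: 0% = DMSO wells with substrate and 100% = DMSO wells lacking glucose-6-phosphate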
HKDC1 inhibitor: inhibitors of human hexokinase HKDC1; recombinant HKDC1, G6PDH/diaphorase resazurin coupled fluorescence; AID 493160; 340,000 tested, 0.16% active; inhibition, % at 20 µM; Q2TB90;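 active = inhibition above about 35% when tested at 20 µM, limit read from the data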;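 note: plate controls were DMSO wells with enzyme for no effect and DMSO wells lacking enzyme for full effect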
Target sequence (Q2TB90 whole entry, looked up): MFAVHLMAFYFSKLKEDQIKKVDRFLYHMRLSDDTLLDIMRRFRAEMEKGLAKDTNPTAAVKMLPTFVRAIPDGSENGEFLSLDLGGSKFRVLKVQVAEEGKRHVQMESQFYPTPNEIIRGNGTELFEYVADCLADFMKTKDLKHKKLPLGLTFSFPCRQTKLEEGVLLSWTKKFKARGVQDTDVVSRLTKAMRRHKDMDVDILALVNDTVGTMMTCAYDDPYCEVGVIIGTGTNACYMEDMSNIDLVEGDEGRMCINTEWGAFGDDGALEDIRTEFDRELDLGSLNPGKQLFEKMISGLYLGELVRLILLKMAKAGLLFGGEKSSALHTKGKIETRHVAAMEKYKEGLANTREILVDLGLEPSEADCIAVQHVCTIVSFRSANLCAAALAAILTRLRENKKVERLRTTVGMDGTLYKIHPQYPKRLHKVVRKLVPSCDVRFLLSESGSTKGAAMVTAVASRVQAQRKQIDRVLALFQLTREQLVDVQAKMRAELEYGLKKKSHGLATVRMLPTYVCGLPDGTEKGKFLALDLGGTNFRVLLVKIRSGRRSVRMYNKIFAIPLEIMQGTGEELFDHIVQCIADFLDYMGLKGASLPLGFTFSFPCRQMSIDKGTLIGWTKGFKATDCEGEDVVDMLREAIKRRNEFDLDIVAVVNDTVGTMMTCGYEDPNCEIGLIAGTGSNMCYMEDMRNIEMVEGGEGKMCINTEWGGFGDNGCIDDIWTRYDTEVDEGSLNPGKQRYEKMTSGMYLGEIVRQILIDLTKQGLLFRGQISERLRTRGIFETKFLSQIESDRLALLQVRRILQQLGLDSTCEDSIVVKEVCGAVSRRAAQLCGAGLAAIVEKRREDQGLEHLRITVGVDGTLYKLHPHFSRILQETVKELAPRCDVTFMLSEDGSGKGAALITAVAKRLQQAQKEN
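Incubation: 90 min at room temperature in dark / Material: recombinant HKDC1 (HK5) hexokinase enzyme, produced in-house / Quantity: enzyme 5 µg/mL final / Compound: one dose of 20 µM, 1% DMSO / Reagent: glucose and ATP substrates / Buffer or medium: Tris pH 8.0 buffer with MgCl2, Tween-20, BSA, BME / Technique: resorufin fluorescence at 613 nm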
G6PDH CS: L. mesenteroides G6PDH inhibition counter-screen; inhibition, % at 5 µM; Purified L. mesenteroides G6PDH, diaphorase/resazurin coupled fluorescence, 45 min; 200,000 tested, 0.12% active; in the data active = inhibition above about 50%
Diaph act CS: counter-screen for diaphorase-based assays: diaphorase activators and chemical reducers | Diaphorase/resazurin coupled assay, resorufin fluorescence, 16 min; hits give high values; 1 = vehicle wells, 0 = NADH-free wells | activation factor at 20 µM | 190,000 tested, 0.005% active | AID 1229;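 active = diaphorase activity raised at least twofold by the compound at 20 µM; inactive = activation factor below 2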
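test system = bacterial diaphorase enzyme (C. kluyveri) | quantity = enzyme 0.07 U/mL final | reagent = NADH substrate 0.114 mM plus resazurin dye 0.1 mM, final | incubation = 16 min enzyme reaction, ambient temperature | buffer or medium = HEPES pH 7.4 buffer with MgCl2 and Tween 20 | signal = fluorescence of resorufin, 544 nm excitation, 590 nm emission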
Diaph inh CS: inhibits diaphorase or chemically oxidizes, flagging diaphorase assay artifacts. AID 1217. 190,000 tested, 0.69% active. diaphorase resazurin-to-resorufin fluorescence, NADH, 16 min; bacterial (C. kluyveri) enzyme, not human. inhibition, % at 20 µM;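 active = primary screen inhibition at 20 µM above a set limit, cut at about 50% in these data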;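 note: plate controls were DMSO with full reaction for no effect and wells lacking NADH for full effect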
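controls = No-NADH positive control and DMSO neutral control | system = Clostridium kluyveri diaphorase enzyme | timing = reaction incubation of 16 min at room temperature | signal = resorufin fluorescence 544/590 nm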
HKDC1 act conf2: confirmation of human HKDC1 activators; shares compounds with HKDC1 inhibitor; recombinant HKDC1, G6PDH/diaphorase resazurin fluorescence; hits give low values; inhibition, % at 20 µM; 740 tested, 14% active;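 active = inhibition at or below a set negative limit, negative inhibition meaning the enzyme was activated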
PfGluPho conf: PfG6PD inhibition, single-dose confirmed; inhibition, % at 20 µM; 2,400 tested, 34% active; AID 504753; recombinant PfGluPho, NADPH-diaphorase-resazurin fluorescence; shares compounds with PfG6PD inh;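 active = inhibition of at least 50% at 20 µM in any single replicate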;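 note: 0% = DMSO with substrate and 100% = DMSO lacking glucose-6-phosphate substrate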
Diaphorase 10uM: diaphorase inhibition or oxidation at 10 uM NADPH | diaphorase-coupled resazurin reduction, fluorescence, NADPH 10 uM | AID 504862 | inhibition, % at 20 µM | shares compounds with PfG6PD inh | 820 tested, 39% active;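 active = average inhibition reaching 50% or more with the compound at 20 µM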;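 note: resorufin red fluorescence formed as diaphorase reduces resazurin using NADPH; 0% = DMSO with enzyme and 100% = DMSO without enzyme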
Diaph ctr 30uM: counter-screen for P. falciparum G6PD inhibitors: diaphorase inhibitors, oxidizers; shares compounds with PfG6PD inh; Diaphorase/resazurin coupled assay, resorufin fluorescence, 30 uM NADPH; inhibition, % at 20 µM; 820 tested, 29% active; AID 504863;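 active = inhibition averaging 50% or more, tested at 20 µM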;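 note: 0% = DMSO with enzyme and 100% = DMSO wells lacking diaphorase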
* hit, by the source's call; . = not tested or not shown; ! = a repeat was not active. An excerpt weighted towards active compounds, which were near 1.3% of everything screened.

SMILES | PfG6PD inh | HKDC1 inhibitor | G6PDH CS | Diaph act CS | Diaph inh CS | HKDC1 act conf2 | PfGluPho conf | Diaphorase 10uM | Diaph ctr 30uM
O=C(CCOc1ccccc1)Nc1ccnn1C1CCN(C(=O)CCC(F)(F)F)CC1 | 9 | -5 | . | . | . | . | . | . | .
CC(Nc1cc(N2CCNCC2)ccc1[N+](=O)[O-])c1ccccc1 (stereo not drawn) | 11 | -3 | 10 | 0.8 | 17 | . | . | . | .
CC1(C)OC(=O)NC1c1ccccc1 (stereo not drawn) | 3 | . | . | . | . | . | . | . | .
COCCn1c(N)c(C(=O)NCC2CCCO2)c2nc3ccccc3nc21 (stereo not drawn) | 30 | 17 | 28 | 0.7 | 33 | . | . | . | .
CNC(=S)N/N=C/c1ccc(N(C)C)cc1 | 11 | -2 | . | . | . | . | . | . | .
Cc1nc(COC(=O)c2cc(O)c3ccccc3c2O)cs1 | 92* | 60* | 38 | 0.7 | 34 | 39 | 55* | -11 | -3
Cc1ccccc1NC1=C/C(=N\S(=O)(=O)c2ccc(C(=O)O)cc2)c2ccccc2C1=O | 78* | 70* | . | . | . | 71 | 61* | 59* | 52*
Cc1ccc(N=Cc2ccc[nH]2)c(O)c1 | 77* | 7 | -31 | 0.7 | 31 | . | 40 | . | .
O=C(Nc1ccc2nc(-c3ccco3)c(-c3ccco3)nc2c1)N1CCN(c2ccccn2)CC1 | 81* | 57* | 24 | 0.3 | 70* | -13 | 20 | . | .
Cn1c2ccccc2c2ccc3c(c21)C(=O)C=CC3=O | 81* | 37* | . | . | . | 0 | 53* | -40 | -7
Cc1nc2c(O)c3c(c(O)c2nc1C)C1C=CC3CC1 | 123* | 82* | . | . | . | 90 | 102* | 95* | 89*
CCOC(=O)c1sc(NC(=O)CSc2nnc(Cc3ccccc3)o2)c(C#N)c1C | 88* | -40 | -25 | 0.9 | 9 | -30 | 60* | -24 | -18
COc1ccc(S(=O)(=O)/N=C2\C=C(Nc3ccc(O)cc3)C(=O)c3ccccc32)cc1 | 109* | 42* | . | . | . | 27 | 52* | 40 | 48
O=C(Nc1ccc(Cl)cc1C(=O)c1ccccn1)c1ccccc1 | -6 | . | . | . | . | . | . | . | .
NC(=O)C1CCN(CC(=O)Nc2ccccc2Sc2ccc(Cl)cc2)CC1 | 65* | -8 | 14 | 0.9 | 14 | . | 40 | . | .
COc1ccc(OC)c(/C=N/NC(=O)c2cccc3ccccc23)c1 | -3 | -2 | . | . | . | . | . | . | .
C=CS(=O)(=O)c1c2cc(OC)ccc2nc2ccc(OC)cc12 | 69* | 34 | . | . | . | 4 | 20 | . | .
Cc1ccccc1-c1nc2c3ccccc3nc(=S)n2[nH]1 | -7 | -16 | . | . | . | . | . | . | .
CS(=O)(=O)Nc1ccc(C(=O)NCCSc2ccc(Cl)cc2)cc1 | -26 | -13 | . | . | . | . | . | . | .
Cc1cccc(-n2c(O)c(C=Nc3ccccc3-c3n[nH]c(=S)[nH]c3=O)c3ccccc3c2=O)n1 | 2 | 27 | . | . | . | . | . | . | .
O=C1C=CC(=O)c2c(O)c(N3CCN(CCOCCO)CC3)c(Br)c(O)c21 | 115* | 46* | . | . | . | 11 | 87* | 61* | 53*
O=C1C=CC(=O)c2c(O)c(N3CCN(CCO)CC3)c(Cl)c(O)c21 | 103* | 32 | . | . | . | 10 | 89* | 54* | 57*
CC1(OC(=O)C2CCCC2)C(=O)C=C2C=C(c3ccsc3)N(CCc3c[nH]c4ccccc34)C=C2C1=O (stereo not drawn) | 78* | 35* | . | . | . | 6 | 66* | 5 | 8
Cc1cc(SCC(=O)c2cccc([N+](=O)[O-])c2)nc(=O)[nH]1 | 40 | -54 | . | . | . | 6 | . | . | .
O=C1C(O)=CC(=C(c2ccccc2)c2ccccc2)c2ccccc21 | 117* | 78* | . | . | . | 18 | -25 | . | .
SMILES | PfG6PD inh | HKDC1 inhibitor | G6PDH CS | Diaph act CS | Diaph inh CS | HKDC1 act conf2 | PfGluPho conf | Diaphorase 10uM | Diaph ctr 30uM
COc1cc([N+](=O)[O-])ccc1-c1ccc(/C=C2\C(=O)ON=C2c2ccccc2)o1 | 74* | 44* | . | . | . | 25 | -9 | . | .
O=C(CN1CCCc2ccccc21)N/N=C/c1ccccc1 | 20 | -4 | -9 | 0.8 | 16 | . | . | . | .
O=C1N=C(N2CCN(c3ccccc3)CC2)S/C1=C/c1cccs1 | 8 | -2 | -2 | 0.8 | 19 | . | . | . | .
Oc1ccc2c(ccc3[nH]cnc32)c1 | 4 | 1 | . | . | . | . | . | . | .
CN(C)c1ccc(Cc2cc3c(O)ccc(O)c3cc(Cc3ccc(N(C)C)cc3)c2=O)cc1 | 113* | 60* | . | . | . | 45 | 84* | 11 | 4
O=C1C(=C(I)I)c2ccccc2-c2ccccc21 | 104* | 61* | . | . | . | 32 | 60* | 61* | 70*
O=C(COc1ccc(C(=O)c2ccccc2)cc1)Nc1cccnc1 | 16 | 2 | . | . | . | . | . | . | .
CCn1c2ccccc2c2nc3cc(S(=O)(=O)N4CCOCC4)ccc3nc21 | 100* | -61 | 0 | 0.8 | 19 | -47* | 61* | -9 | 3
CC1CCc2nc3sc4c(c3c(N)c2C1)CCCC4 (stereo not drawn) | 91* | -1 | 10 | 0.9 | 14 | . | 41 | . | .
O=C1C(F)=CC(COC(c2ccccc2)(c2ccccc2)c2ccccc2)OC1n1cc(F)c(=O)[nH]c1=O (stereo not drawn) | 59* | 40* | . | . | . | 14 | -3 | . | .
COc1c(O)cc2oc(-c3ccc(O)cc3)cc(=O)c2c1O | 7 | 4 | . | . | . | . | . | . | .
O=S(=O)(Nc1cc(Sc2ncn[nH]2)c(O)c2ccccc12)c1ccccc1 | 102* | 55* | 54* | 0.8 | 18 | 48 | 98* | 53* | 46
CC1CCC/C(=C\c2ccc(O)cc2)C1=O (stereo not drawn) | -10 | -2 | . | . | . | . | . | . | .
CCCCOc1ccc(N2C(=O)C(C)CNC2=S)cc1 (stereo not drawn) | -9 | 0 | . | . | . | . | . | . | .
CCNC(=S)N/N=C/c1cccc(OCc2c(F)cccc2Cl)c1 | 60* | -3 | 13 | 0.9 | 7 | . | -22 | . | .
N#C/C(=C\c1ccc(N2CCOCC2)o1)c1nc2ccccc2[nH]1 | 38 | 9 | 20 | 0.8 | 24 | . | . | . | .
COc1ccc(NC(=O)C2Cc3ccccc3CN2C(=O)c2ccco2)cc1 (stereo not drawn) | 4 | -4 | . | . | . | . | . | . | .

Bioassay records (PubChem)
